Series [1] has as its target T1, Dual specificity tyrosine-phosphorylation-regulated kinase 1B (Homo sapiens, UniProt Q9Y463). The series can be described thus: Inhibition of full length recombinant human GST-tagged Dyrk1B expressed in baculovirus expression system at 0.5 uM using KKISGRLSPIMTEQ-NH2 peptide as substrate in presence of [gamma-32P]-ATP relative to control. The method in brief: (§1)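 Dyrk1B kinase assay with ATP at 15 μM. Single-point % inhibition measured at 0.5 μM, and IC50 determined. Values are means of at least two independent experiments, each run in duplicate, with standard deviation <10%.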
Target sequence in this assay (Q9Y463 whole entry, looked up): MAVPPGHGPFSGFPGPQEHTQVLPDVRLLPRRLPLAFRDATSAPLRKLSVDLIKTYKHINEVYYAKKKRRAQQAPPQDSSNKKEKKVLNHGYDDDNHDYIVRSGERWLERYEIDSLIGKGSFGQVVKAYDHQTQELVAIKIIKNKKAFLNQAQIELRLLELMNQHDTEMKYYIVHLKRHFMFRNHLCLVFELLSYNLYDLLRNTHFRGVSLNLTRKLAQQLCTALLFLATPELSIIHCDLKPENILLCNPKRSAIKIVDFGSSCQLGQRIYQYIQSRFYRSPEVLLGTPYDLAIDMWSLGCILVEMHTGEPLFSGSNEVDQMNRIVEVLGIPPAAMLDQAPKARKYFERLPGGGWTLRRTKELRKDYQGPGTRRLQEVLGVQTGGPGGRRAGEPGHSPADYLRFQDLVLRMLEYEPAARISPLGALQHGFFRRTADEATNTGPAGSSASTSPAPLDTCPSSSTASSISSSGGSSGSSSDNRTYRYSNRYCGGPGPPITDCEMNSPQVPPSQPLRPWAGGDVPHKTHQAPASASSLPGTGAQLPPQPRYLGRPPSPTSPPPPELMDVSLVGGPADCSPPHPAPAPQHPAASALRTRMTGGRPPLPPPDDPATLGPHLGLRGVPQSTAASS

The target of series [2] is T2, Dual specificity tyrosine-phosphorylation-regulated kinase 1A (Homo sapiens, UniProt Q13627). The series can be described thus: Inhibition of recombinant human N-terminal His6-tagged Dyrk1A catalytic domain expressed in Escherichia coli BL21 (DE3) using KKISGRLSPIMTEQ-NH2 peptide as substrate in presence of [gamma-32P]-ATP.
In series [3] the target is T1, Dual specificity tyrosine-phosphorylation-regulated kinase 1B. The series can be described thus: Inhibition of full length recombinant human GST-tagged Dyrk1B expressed in baculovirus expression system using KKISGRLSPIMTEQ-NH2 peptide as substrate in presence of [gamma-32P]-ATP. The method in brief: as §1
Target sequence in this assay (Q9Y463 whole entry): as the sequence (Q9Y463 whole entry, looked up) above
Series [4] is described as follows: Half life in human liver S9 fraction assessed as CYP450-mediated compound degradation at 0.3 uM after 15 to 60 mins by LC-MS/MS analysis. The class given is ADME, subcellular. The procedure, abridged: (§2)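 Pooled human liver S9 fraction incubated with compound at 37 °C. Samples taken at 0, 15, 30 and 60 min, and parent compound quantified by MS. Half-life and parent compound remaining derived from these measurements.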

For series [5], the species on record is Homo sapiens. In words: Selectivity ratio of IC50 for full length recombinant human GST-tagged Dyrk1B to IC50 for recombinant human N-terminal His6-tagged Dyrk1A catalytic domain. The procedure, abridged: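 Ratio of Dyrk1B IC50 to Dyrk1A IC50. Both IC50s determined with ATP at 15 μM, from means of at least two independent duplicate experiments.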
Series [6] has as its target T3, Dual specificity protein kinase CLK1 (Homo sapiens, UniProt P49759). In words: Inhibition of recombinant GST-tagged human CLK1 expressed in Escherichia coli at 5 uM using RSRSRSRSR peptide as substrate in presence of [gamma-32P]-ATP.
Target sequence in this assay (P49759 whole entry, looked up, the tested form may be a part): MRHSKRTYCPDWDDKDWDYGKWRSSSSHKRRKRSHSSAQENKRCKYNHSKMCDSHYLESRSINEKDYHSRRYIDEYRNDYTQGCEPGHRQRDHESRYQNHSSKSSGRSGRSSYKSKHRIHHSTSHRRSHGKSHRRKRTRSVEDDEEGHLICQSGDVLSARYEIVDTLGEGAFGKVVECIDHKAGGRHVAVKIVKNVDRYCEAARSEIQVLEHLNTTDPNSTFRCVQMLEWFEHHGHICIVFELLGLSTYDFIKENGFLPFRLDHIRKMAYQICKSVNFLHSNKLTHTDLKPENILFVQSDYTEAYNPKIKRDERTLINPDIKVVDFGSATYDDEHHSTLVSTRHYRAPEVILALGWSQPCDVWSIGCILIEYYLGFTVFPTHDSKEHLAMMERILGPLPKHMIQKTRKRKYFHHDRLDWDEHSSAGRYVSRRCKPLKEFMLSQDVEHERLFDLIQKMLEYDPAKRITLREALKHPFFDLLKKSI
Series [7] concerns the target T2, Dual specificity tyrosine-phosphorylation-regulated kinase 1A. The series can be described thus: Inhibition of recombinant human N-terminal His6-tagged Dyrk1A catalytic domain expressed in Escherichia coli BL21 (DE3) at 5 uM using KKISGRLSPIMTEQ-NH2 peptide as substrate in presence of [gamma-32P]-ATP relative to control. The procedure, abridged:
(§3)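 Kinase panel run at a single 5 μM inhibitor concentration with ATP at 100 μM. Activity expressed as % inhibition. Values are means of at least two duplicates.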

The target in series [8] is Cyclin-dependent kinase 5/CDK5 activator 1 (Homo sapiens) (UniProt Q00535+Q15078). In words: Inhibition of full length recombinant human GST-tagged CDK5/His-tagged p25 expressed in baculovirus expression system at 5 uM relative to control. The procedure, abridged:
as §3

Series [9] deals with Casein kinase I isoform delta (Homo sapiens) (UniProt P48730). In words: Inhibition of full length recombinant human GST-tagged CK1delta expressed in baculovirus expression system at 5 uM relative to control. The procedure, abridged: as §3
The target of series [10] is Homeodomain-interacting protein kinase 1 (Homo sapiens) (UniProt Q86Z02). In words: Inhibition of recombinant human GST-tagged HIPK1 expressed in baculovirus expression system at 5 uM relative to control. The method in brief: as §3
The target of series [11] is BDNF/NT-3 growth factors receptor (Homo sapiens) (UniProt Q16620). In words: Inhibition of recombinant human His-tagged NTRK2 expressed in baculovirus expression system at 5 uM relative to control. The method in brief:
as §3

For series [12], the target named is T4, Serine/threonine-protein kinase haspin (Homo sapiens) (UniProt Q8TF76).
T4 sequence (whole entry): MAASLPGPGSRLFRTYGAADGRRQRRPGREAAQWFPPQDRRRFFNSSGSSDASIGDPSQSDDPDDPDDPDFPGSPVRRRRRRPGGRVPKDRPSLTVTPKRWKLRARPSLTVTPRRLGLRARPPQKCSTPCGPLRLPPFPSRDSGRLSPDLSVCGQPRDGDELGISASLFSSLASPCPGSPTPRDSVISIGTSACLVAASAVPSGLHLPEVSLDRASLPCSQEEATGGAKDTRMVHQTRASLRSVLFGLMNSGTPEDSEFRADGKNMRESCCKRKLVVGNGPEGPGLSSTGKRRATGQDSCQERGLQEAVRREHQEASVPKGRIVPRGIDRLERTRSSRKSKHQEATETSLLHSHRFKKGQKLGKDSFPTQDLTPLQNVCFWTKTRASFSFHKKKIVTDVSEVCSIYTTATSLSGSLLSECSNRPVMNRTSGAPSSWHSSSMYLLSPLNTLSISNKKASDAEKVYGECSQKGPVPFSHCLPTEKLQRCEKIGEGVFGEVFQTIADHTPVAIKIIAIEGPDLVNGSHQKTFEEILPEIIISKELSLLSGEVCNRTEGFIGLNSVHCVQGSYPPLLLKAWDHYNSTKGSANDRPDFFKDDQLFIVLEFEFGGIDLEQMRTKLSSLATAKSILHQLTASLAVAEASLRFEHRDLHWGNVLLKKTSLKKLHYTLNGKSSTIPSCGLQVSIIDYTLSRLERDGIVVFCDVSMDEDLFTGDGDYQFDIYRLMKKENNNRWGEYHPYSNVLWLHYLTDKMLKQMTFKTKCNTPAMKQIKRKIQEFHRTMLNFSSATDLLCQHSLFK
The series can be described thus: Inhibition of recombinant human N-terminal GST-tagged Haspin expressed in baculovirus expression system at 5 uM relative to control. The method in brief: as §3

For series [13], the target named is Serine/threonine-protein kinase pim-1 (Homo sapiens) (UniProt P11309). The series can be described thus: Inhibition of full length recombinant human His-tagged PIM1 expressed in baculovirus expression system at 5 uM relative to control. The method in brief:
as §3

Series [14] addresses SRSF protein kinase 1 (Homo sapiens) (UniProt Q96SB4). The series can be described thus: Inhibition of full length recombinant human His-tagged SRPK1 expressed in baculovirus expression system at 5 uM relative to control. The method in brief:
as §3

For series [15], the target named is Myosin light chain kinase, smooth muscle (Homo sapiens) (UniProt Q15746). The series can be described thus: Inhibition of full length recombinant human GST-tagged MLCK expressed in baculovirus expression system at 5 uM relative to control. The method in brief:
as §3

Series [16] addresses T5, Serine/threonine-protein kinase 17A (Homo sapiens) (UniProt Q9UEE5).
T5 sequence (whole entry): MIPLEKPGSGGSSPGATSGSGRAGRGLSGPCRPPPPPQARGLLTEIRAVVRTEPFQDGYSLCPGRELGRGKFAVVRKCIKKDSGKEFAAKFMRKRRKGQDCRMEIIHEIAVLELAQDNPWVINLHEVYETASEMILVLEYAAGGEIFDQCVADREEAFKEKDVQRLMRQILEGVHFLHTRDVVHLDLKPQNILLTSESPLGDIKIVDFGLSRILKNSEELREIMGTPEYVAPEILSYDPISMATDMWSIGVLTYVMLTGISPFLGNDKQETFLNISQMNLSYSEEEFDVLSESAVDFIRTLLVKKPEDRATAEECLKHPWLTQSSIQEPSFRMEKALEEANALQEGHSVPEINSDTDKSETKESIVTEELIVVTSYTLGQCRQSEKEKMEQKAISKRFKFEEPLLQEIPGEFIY
In words: Inhibition of full length recombinant human GST-tagged STK17A expressed in baculovirus expression system at 5 uM relative to control. The method in brief: as §3

Series [17] has as its target T3, Dual specificity protein kinase CLK1. The series can be described thus: Inhibition of recombinant GST-tagged human CLK1 expressed in Escherichia coli using RSRSRSRSR peptide as substrate in presence of [gamma-32P]-ATP. The procedure, abridged: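 CLK1 IC50 determined in kinase assay with ATP at 15 μM.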
Target sequence in this assay (P49759 whole entry, the tested form may be a part): as the sequence (P49759 whole entry, looked up, the tested form may be a part) above
The species entered for series [18] is Homo sapiens. In words: Selectivity ratio of IC50 for recombinant GST-tagged human CLK1 to IC50 for recombinant human N-terminal His6-tagged Dyrk1A catalytic domain.
Series [19] can be described thus: Drug metabolism in human liver S9 fraction assessed as CYP450-mediated metabolite formation by measuring parent compound remaining at 0.3 uM after 60 mins by LC-MS/MS analysis. The class given is ADME, subcellular. The following applies: s9, 1 h. The method in brief: as §2

One may read the inhibition as how much of the control response was suppressed. A word on the IC50: it is the concentration that gives 50% inhibition. By half-life is commonly meant the time in which the quantity being followed falls by half.

SRSF protein kinase 1 (Homo sapiens), sequence (Q96SB4 whole entry): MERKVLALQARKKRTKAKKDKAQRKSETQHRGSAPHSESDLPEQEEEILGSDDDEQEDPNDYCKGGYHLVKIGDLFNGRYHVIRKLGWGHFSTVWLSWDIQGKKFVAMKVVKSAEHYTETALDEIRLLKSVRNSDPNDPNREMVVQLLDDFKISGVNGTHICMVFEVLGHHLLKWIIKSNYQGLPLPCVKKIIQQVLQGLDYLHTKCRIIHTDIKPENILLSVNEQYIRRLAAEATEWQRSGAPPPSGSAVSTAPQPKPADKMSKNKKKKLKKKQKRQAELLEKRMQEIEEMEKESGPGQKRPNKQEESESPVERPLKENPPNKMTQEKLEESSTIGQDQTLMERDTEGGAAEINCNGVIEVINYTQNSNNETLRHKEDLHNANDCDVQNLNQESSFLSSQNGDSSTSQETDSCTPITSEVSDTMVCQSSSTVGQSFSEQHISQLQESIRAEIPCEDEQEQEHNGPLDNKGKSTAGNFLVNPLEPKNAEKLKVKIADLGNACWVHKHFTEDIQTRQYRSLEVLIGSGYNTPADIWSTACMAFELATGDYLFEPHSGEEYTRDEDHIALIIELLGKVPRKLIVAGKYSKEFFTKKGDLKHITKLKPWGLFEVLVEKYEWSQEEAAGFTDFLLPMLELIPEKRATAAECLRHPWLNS
Homeodomain-interacting protein kinase 1 (Homo sapiens), sequence (Q86Z02 whole entry, looked up): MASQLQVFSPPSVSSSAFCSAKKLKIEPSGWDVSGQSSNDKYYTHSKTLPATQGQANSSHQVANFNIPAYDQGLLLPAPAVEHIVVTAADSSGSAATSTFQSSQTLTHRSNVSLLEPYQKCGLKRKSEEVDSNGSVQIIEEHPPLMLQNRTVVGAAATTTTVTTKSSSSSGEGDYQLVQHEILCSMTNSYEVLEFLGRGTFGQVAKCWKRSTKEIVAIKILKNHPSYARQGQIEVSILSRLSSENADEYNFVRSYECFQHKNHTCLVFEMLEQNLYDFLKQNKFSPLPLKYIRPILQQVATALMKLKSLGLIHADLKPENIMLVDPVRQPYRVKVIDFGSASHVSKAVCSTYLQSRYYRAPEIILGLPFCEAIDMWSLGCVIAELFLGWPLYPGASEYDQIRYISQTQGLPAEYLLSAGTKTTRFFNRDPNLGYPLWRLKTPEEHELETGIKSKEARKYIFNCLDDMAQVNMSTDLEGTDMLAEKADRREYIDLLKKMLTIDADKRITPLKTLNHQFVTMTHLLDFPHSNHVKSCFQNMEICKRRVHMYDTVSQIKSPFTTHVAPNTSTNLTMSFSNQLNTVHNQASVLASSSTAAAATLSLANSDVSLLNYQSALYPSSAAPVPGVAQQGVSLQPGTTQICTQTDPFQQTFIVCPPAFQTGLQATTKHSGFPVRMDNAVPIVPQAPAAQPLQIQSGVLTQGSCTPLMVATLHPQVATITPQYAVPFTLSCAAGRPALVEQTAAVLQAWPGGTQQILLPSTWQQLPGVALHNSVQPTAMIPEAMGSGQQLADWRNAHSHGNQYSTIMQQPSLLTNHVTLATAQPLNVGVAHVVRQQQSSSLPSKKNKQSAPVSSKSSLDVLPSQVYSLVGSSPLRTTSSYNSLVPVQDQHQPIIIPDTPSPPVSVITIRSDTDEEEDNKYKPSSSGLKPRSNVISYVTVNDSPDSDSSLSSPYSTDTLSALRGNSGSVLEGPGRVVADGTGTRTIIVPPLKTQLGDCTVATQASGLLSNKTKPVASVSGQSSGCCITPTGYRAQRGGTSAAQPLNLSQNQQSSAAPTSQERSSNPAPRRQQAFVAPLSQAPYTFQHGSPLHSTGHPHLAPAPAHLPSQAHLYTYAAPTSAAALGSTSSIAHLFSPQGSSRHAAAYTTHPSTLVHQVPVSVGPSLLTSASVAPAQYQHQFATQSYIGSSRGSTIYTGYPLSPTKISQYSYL
Casein kinase I isoform delta (Homo sapiens), sequence (P48730 whole entry, looked up, canonical isoform): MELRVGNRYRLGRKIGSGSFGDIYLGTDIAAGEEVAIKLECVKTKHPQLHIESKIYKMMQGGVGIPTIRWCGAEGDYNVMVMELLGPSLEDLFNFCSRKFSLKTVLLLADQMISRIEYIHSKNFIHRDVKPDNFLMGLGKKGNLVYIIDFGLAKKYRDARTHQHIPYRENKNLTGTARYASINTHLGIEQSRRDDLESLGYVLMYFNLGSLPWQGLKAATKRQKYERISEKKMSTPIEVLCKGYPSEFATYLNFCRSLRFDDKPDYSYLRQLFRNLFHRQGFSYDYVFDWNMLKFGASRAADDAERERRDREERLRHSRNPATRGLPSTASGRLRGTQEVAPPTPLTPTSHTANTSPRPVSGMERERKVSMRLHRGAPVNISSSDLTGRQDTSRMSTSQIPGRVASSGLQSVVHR
Serine/threonine-protein kinase pim-1 (Homo sapiens), sequence (P11309 whole entry, looked up): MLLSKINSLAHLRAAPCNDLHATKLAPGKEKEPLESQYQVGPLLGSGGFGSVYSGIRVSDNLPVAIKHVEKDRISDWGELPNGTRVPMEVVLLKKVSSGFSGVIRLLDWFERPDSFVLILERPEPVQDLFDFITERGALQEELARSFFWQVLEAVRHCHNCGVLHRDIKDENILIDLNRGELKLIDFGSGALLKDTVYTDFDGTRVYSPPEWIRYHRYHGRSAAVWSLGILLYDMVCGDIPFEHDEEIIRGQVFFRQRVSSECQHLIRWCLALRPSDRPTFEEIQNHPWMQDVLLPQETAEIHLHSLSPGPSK
Cyclin-dependent kinase 5/CDK5 activator 1 (Homo sapiens), sequence (Q00535 whole entry): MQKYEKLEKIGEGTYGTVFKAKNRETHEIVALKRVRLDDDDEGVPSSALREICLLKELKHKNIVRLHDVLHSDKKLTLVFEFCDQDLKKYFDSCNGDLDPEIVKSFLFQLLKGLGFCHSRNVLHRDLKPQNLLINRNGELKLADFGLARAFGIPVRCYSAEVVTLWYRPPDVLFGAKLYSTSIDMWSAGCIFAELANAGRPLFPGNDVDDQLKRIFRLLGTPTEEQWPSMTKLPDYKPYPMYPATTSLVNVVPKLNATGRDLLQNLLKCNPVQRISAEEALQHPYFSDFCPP
Cyclin-dependent kinase 5/CDK5 activator 1 (Homo sapiens), sequence (Q15078 99-307 partner limits assumed): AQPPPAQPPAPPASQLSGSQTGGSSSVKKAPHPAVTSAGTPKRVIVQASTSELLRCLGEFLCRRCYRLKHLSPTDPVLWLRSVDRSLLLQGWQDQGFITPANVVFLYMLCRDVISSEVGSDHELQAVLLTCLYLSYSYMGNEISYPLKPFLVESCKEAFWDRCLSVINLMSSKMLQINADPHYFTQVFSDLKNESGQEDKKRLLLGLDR

Turning to `O=C(Cc1cccc(O)c1)Nc1nc2ccc(O)cc2s1`, the inhibition in series [1] was determined as 0%.

Take `COc1ccc2nc(NC(=O)NCCN3CCOCC3)sc2c1`: in series [1], the inhibition was 0%.

On to `COc1ccc2nc(NC(=O)Nc3ccc(C(=O)NCc4ccccc4)cc3)sc2c1`, for which the inhibition in [1] was 0%.

`O=C(Nc1ccc(C(=O)NCc2ccccc2)cc1)Nc1nc2ccc(O)cc2s1`: in series [1], the inhibition was determined as 69%. The IC50 came out at 63 nM in series [2] and 130 nM in series [3]. For the same compound, the half-life at 0.3 µM in series [4] was 33 min.

As for `COc1ccc2nc(NC(=O)Oc3ccccc3)sc2c1`, the inhibition in series [1] was found to be 0%.

Consider `O=C(Nc1ccccc1)Nc1nnc(-c2ccncc2)s1`, for which the inhibition in [1] turned out to be 12%.

Take `COc1ccc2nc(NC(=O)Nc3ccccc3)sc2c1`: in series [1], the inhibition was found to be 0%.

For `COc1ccc2nc(NC(=O)Nc3ccc(C(=O)O)cc3)sc2c1`, the inhibition in series [1] stood at 0%.

On to `O=C(Nc1nc2ccc(O)cc2s1)Oc1ccccc1`, for which, in [1], the inhibition came out at 0%.

`C[C@]12CC[C@H]3[C@@H](CCC4=CC(=O)CC[C@@]43C)[C@@H]1CC[C@@H]2O` [TESTOSTERONE]: the half-life at 0.3 µM in series [4] was found to be 9.6 min.

Turning to `CN1CCN(C(=O)c2ccc(NC(=O)Nc3nc4ccc(O)cc4s3)cc2)CC1`, the inhibition in series [1] is 21%; in series [6] it was 72%; in series [7], 85%; in series [8] it was 2%; in series [9] it was 9%; in series [10], 50%. Moreover, the inhibition in series [11] stood at 13%; in [12] it was 1%; in [13] it was 29%; in series [14] it was 5%; in [15], 45%; in [16], 39%. Further, the results for the IC50 in series [2], in [3] and in series [17] were 95 nM, 1510 nM and 730 nM, respectively. The Ratio IC50 was 16 in the series filed under Homo sapiens [5] and over 7 in the series filed under Homo sapiens [18]. The half-life at 0.3 µM in series [4] was over 60 min. In series [19], the Stability came out at 88%.

Regarding `COc1ccc2nc(NC(=O)NCCCN3CCN(C)CC3)sc2c1`, the inhibition in [1] stood at 0%.

Turning to `O=C(Nc1cccc(O)c1)Nc1nc2ccc(O)cc2s1`, the inhibition in series [1] was found to be 54.6%. Moreover, the IC50 in series [2] was found to be 134 nM; in [3] it was 370 nM.

Take `COc1cccc(CC(=O)Nc2nc3ccc(OC)cc3s2)c1`: the inhibition in series [1] was 25%.

Consider `COc1ccc2nc(NC(=O)Nc3ccc(C(=O)N4CCN(C)CC4)cc3)sc2c1`, for which, in series [1], the inhibition was determined as 0%.

On to `O=C(Nc1ccccc1)Nc1nc2ccc(O)cc2s1`, for which the inhibition in series [1] was found to be 43.6%. Moreover, the IC50 in [2] is 163 nM; in series [3], 710 nM.
